Data set [1] has as its target Cruzipain (Trypanosoma cruzi) (UniProt P25779). Description: Inhibition of recombinant Trypanosoma cruzi cruzain at 300 uM using Z-FR-AMC as substrate preincubated for 10 mins followed by substrate addition and measured at 12 sec interval for 5 mins by fluorimetric analysis relative to control. To be noted: time 15.0 min. The essentials:
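Recombinant rhodesain or cruzain (1 nM) in 0.1 M sodium acetate pH 5.5, 0.01% Triton X-100, 1 mM β-mercaptoethanol. Compound at a single concentration, either without or after 10 min enzyme pre-incubation. Z-FR-AMC 2.5 µM, read at 340/440 nm every 12 s for 5 min. Inhibition is relative to DMSO, with E-64 as positive control. Done in duplicate (primary screen) or triplicate.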

Data set [2] has as its target Rhodesain (Trypanosoma brucei rhodesiense) (UniProt Q95PM0). As to the kind of experiment: Inhibition of recombinant Trypanosoma brucei rhodesain expressed in Pichia pastoris at 300 uM using Z-FR-AMC as substrate and measured at 12 sec interval for 5 mins without preincubation by fluorimetric analysis relative to control. Put shortly:
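Run with no pre-incubation or with 10 min enzyme-compound pre-incubation. Fluorescence read at 340/440 nm. Concentration was set by solubility under assay conditions. Inhibition is against DMSO, with E-64 as positive control; triplicate.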

Data set [3] addresses T1, Cruzipain (Trypanosoma cruzi, UniProt P25779). As to the kind of experiment: Inhibition of recombinant Trypanosoma cruzi cruzain using Z-FR-AMC as substrate preincubated for 10 mins followed by substrate addition and measured at 12 sec interval for 5 mins by fluorimetric analysis. Put shortly:
(§1)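 Cruzain (recombinant, 1 nM) in 0.1 M sodium acetate pH 5.5 with 0.01% Triton X-100 and 1 mM β-mercaptoethanol; Z-FR-AMC 2.5 µM, read at 340/440 nm every 12 s for 5 min, with or without 10 min enzyme–compound pre-incubation. […] For mechanism and Ki, 0.3–20.0 µM substrate and five inhibitor levels were used, with Lineweaver-Burk plots.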

Data set [4] has as its target T2, Rhodesain (Trypanosoma brucei rhodesiense, UniProt Q95PM0). Description: Inhibition of recombinant Trypanosoma brucei rhodesain expressed in Pichia pastoris using Z-FR-AMC as substrate preincubated for 10 mins followed by substrate addition and measured at 12 sec interval for 5 mins by fluorimetric analysis. The essentials:
(§2)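 Rhodesain (1 nM) with Z-FR-AMC (2.5 µM) in 0.1 M sodium acetate pH 5.5, 0.01% Triton X-100, 1 mM β-mercaptoethanol, with or without 10 min enzyme-compound pre-incubation. Fluorescence read at 340/440 nm. IC50 by four-parameter nonlinear regression from at least six concentrations in triplicate, with at least two independent runs. Mean ± SEM reported.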

Data set [5] has as its target Cruzipain (Trypanosoma cruzi) (UniProt P25779). As to the kind of experiment: Inhibition of recombinant Trypanosoma cruzi cruzain at 100 uM preincubated with BSA for 5 mins followed by incubation with enzyme for 5 mins followed by substrate addition relative to control. As to conditions: time 10.0 min. Put shortly:
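For BSA sensitivity, compound was held 5 min with BSA (2 mg/mL in 0.001% Triton X-100), then 5 min with 1 nM cruzain, before substrate was added and activity monitored. Parallel runs omitted BSA under otherwise identical conditions.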

Data set [6] addresses T2, Rhodesain. As to the kind of experiment: Mixed inhibition of recombinant Trypanosoma brucei rhodesain expressed in Pichia pastoris by Lineweaver-Burk plot analysis. Put shortly:
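Rhodesain rates were measured at six or more Z-FR-AMC levels (0.3–20.0 µM) and five inhibitor levels, in pH 5.5 acetate buffer with 0.01% Triton X-100 and 1 mM β-mercaptoethanol. Read at 340/440 nm. Mechanism and Ki come from Michaelis–Menten nonlinear fits and Lineweaver–Burk linear regression.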

Data set [7] has as its system Trypanosoma cruzi. As to the kind of experiment: Trypanocidal activity against Trypanosoma cruzi Y strain trypomastigotes infected in C57BL/6 mouse peritoneal macrophage assessed as reduction in number of trypomastigotes release at 50 uM and measured after day 3 to day 11 post-infection by Neubauer chamber method. It is filed as functional, organism-based. As to conditions: time 11.0 day. The essentials: (§3)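 Thioglycolate-elicited peritoneal macrophages from female C57BL/6 mice, 2 × 10^5/well, infected 2 h at 37°C with Y strain trypomastigotes at 5:1 (parasite:cell) and washed. They were then held with compound (3.125–50 µM) or IFN-γ 100 ng/mL. Trypomastigotes released into the supernatant were counted in a Neubauer chamber at several days after infection. Three independent experiments, each in triplicate.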

The target in data set [8] is T2, Rhodesain. As to the kind of experiment: Inhibition of recombinant Trypanosoma brucei rhodesain expressed in Pichia pastoris using Z-FR-AMC as substrate and measured at 12 sec interval for 5 mins without preincubation by fluorimetric analysis. Put shortly:
as §2

The target of data set [9] is T1, Cruzipain. Description: Competitive inhibition of recombinant Trypanosoma cruzi cruzain by Lineweaver-Burk plot analysis. Put shortly:
as §1

Data set [10] deals with Trypanosoma brucei brucei. Description: Trypanocidal activity against Trypanosoma brucei brucei Squib 427 assessed as reduction in parasite viability. Format: functional, organism-based.
Data set [11] concerns Trypanosoma cruzi. As to the kind of experiment: Trypanocidal activity against Trypanosoma cruzi Y strain trypomastigotes infected in C57BL/6 mouse peritoneal macrophage assessed as reduction in number of trypomastigotes release and measured after day 3 to day 11 post-infection by Neubauer chamber method. As to conditions: time 11.0 day. It is filed as functional, organism-based. Put shortly:
as §3

The test system of data set [12] is Peritoneal macrophage. As to the kind of experiment: Cytotoxicity against C57BL/6 mouse peritoneal macrophages assessed as reduction in cell viability at 3.125 uM measured after 24 hrs by LDH release assay. It is filed as cell-based. The essentials: (§4)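 Thioglycolate-elicited peritoneal macrophages from female C57BL/6 mice, 2 × 10^5/well, infected or not with T. cruzi Y trypomastigotes (5:1, 2 h). Either the cells got 3.125–50 µM compound or IFN-γ 100 ng/mL, or the parasites were pre-treated 1 h at 3.125 µM. LDH in supernatant measured at 24 h. Three experiments in triplicate.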
Background: Release of lactate dehydrogenase indicates damage to the cell membrane.

The subject of data set [13] is Trypanosoma cruzi. As to the kind of experiment: Trypanocidal activity against Trypanosoma cruzi Y strain trypomastigotes pretreated with compound at 3.125 uM infected in macrophage assessed as reduction in number of trypomastigotes release measured after 7 days by Neubauer chamber method. Format: functional, Peritoneal macrophage. As to conditions: time 7 day. Details: scale not given: the % may be the effect or the level left. The essentials:
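Y strain trypomastigotes (1×10^6/mL) were incubated 1 h at 37°C in RPMIc with compound at 3.125 µM or medium alone. They were then pelleted, recounted and used to infect C57BL/6 peritoneal macrophages at 5:1 (parasite:cell) for 2 h. Trypomastigotes released into the supernatant were counted in a Neubauer chamber at 5, 7, 9 and 11 days. Three independent experiments, each in triplicate.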

For data set [14], the system named is Peritoneal macrophage. Description: Cytotoxicity against C57BL/6 mouse peritoneal macrophage cells infected with 3.125 uM compound pretreated trypomastigotes and measured after 24 hrs by LDH release assay. It is filed as cell-based. Put shortly:
as §4

In data set [15] the test system is Peritoneal macrophage. Description: Effect on nitric oxide production in Trypanosoma cruzi Y strain trypomastigotes infected in C57BL/6 mouse peritoneal macrophage measured after 11 days by Griess reagent based assay. It is filed as functional, tissue-based. To be noted: time 11.0 day. Put shortly: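 Peritoneal macrophages from C57BL/6 mice, infected with T. cruzi Y trypomastigotes at 5:1 for 2 h and/or stimulated with compound or IFN-γ. Supernatant taken 11 days later and mixed with Griess reagent for 10 min. Absorbance read at 540 nm to give nitrite. Three independent experiments in triplicate.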
For orientation: Nitrite, measured by Griess reagent, commonly stands in for NO production.

Activity calls are given as the source filed them. The rule behind the calls is not given here.

T2 sequence (Q95PM0 whole entry): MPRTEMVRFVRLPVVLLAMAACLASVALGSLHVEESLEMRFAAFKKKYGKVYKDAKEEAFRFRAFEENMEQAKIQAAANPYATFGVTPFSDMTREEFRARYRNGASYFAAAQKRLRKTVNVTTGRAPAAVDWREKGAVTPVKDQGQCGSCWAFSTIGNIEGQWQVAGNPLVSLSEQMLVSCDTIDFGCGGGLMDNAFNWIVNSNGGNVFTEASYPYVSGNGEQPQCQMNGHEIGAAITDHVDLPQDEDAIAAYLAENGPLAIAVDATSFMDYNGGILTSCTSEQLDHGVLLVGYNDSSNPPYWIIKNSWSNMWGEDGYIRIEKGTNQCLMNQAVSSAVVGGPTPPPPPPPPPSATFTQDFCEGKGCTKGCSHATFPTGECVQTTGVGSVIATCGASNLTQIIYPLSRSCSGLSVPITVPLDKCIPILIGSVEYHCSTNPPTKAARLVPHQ
Sequence of Cruzipain (Trypanosoma cruzi) (P25779 123-467 limits assumed): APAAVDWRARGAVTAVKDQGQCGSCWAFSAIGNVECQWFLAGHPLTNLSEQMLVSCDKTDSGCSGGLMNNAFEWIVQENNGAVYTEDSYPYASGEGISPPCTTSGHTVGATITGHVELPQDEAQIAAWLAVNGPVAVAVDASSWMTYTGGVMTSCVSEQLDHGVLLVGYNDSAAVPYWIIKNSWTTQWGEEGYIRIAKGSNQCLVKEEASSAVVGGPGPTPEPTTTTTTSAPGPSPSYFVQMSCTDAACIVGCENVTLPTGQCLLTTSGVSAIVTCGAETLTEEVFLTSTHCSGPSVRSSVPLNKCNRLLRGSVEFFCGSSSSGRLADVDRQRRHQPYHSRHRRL
Sequence of Rhodesain (Trypanosoma brucei rhodesiense) (Q95PM0 1-450): as the sequence (Q95PM0 whole entry) above
T1 sequence (P25779 whole entry): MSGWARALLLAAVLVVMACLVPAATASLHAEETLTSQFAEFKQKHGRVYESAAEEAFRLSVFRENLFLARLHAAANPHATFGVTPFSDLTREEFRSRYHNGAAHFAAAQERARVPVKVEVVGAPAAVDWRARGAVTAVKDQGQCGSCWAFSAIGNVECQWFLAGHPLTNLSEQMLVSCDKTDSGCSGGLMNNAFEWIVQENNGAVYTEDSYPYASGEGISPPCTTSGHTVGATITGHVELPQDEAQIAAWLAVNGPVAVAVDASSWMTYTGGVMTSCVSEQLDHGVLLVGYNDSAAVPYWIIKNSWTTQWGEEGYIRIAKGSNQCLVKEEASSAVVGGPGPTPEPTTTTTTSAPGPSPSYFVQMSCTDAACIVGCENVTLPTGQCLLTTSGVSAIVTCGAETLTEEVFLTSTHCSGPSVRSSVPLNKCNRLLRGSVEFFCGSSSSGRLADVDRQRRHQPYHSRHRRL

Consider `Cn1c(=O)n(C)c2cc(CNCCNc3ccnc4cc(Cl)ccc34)ccc21`, for which the inhibition in [1] was 80%; in data set [2], 67%; in data set [5], 87.8%. The results for the half-inhibitory concentration (IC50) at Cruzipain [3] and at Rhodesain [4] were 51 µM and 38 µM, respectively. Besides, the Ki on Rhodesain [6] was found to be 10 µM. Besides, the result in the data set with Trypanosoma cruzi [7] was Active.

Regarding `Cl.Cl.Clc1cc(Br)ccc1-c1ccc(CNCC2CCNCC2)o1`, the inhibition in data set [1] was determined as 84%; in [2] it was 96%; in data set [5] it was 90.1%. Besides, the figures for the IC50 (at Rhodesain [8]; in data set [10]) were 53 µM and 0.1 µM, respectively. In addition, the Ki on Cruzipain [9] worked out at 3 µM. Besides, the result with Trypanosoma cruzi [7] was Active. Moreover, the Activity result in the data set with Trypanosoma cruzi [11] was “Dose-dependent effect”; with Peritoneal macrophage [12], “Non-Toxic”; in the data set with Trypanosoma cruzi [13], 60%; with Peritoneal macrophage [14] it was 30%. For the same molecule, the result with Peritoneal macrophage [15] was inactive.

As a reminder, the inhibition is the share of the control response that was lost under treatment. What is called IC50 is the concentration needed to halve the response being measured. Usually Ki stands for a measure of affinity in units of concentration, obtained from inhibition or displacement.

Values taken from ChEMBL document CHEMBL4665666, “Discovery and characterization of trypanocidal cysteine protease inhibitors from the 'malaria box'” (Eur J Med Chem, 2019).
